From ChEMBL document CHEMBL1806477, “Discovery of novel imidazo[1,2-a]pyridines as inhibitors of the insulin-like growth factor-1 receptor tyrosine kinase” (Bioorg Med Chem Lett, 2011)

What was measured:
[1] = target: Cyclin-dependent kinase 2 (Homo sapiens, UniProt P24941); experiment: Inhibition of CDK2
Insulin receptor [2] = target: T1, Insulin receptor (Homo sapiens, UniProt P06213); experiment: Inhibition of insulin receptor
Insulin receptor [3] = target: T1, Insulin receptor; experiment: Inhibition of insulin-induced autophosphorylation of human insulin receptor expressed in CHO cells; assay type: cell-based
How it was run: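 CHO cells transfected with the human insulin receptor gene, stimulated with insulin; the read-out is inhibition of receptor auto-phosphorylation.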

[4] = target: Mitogen-activated protein kinase 8 (Homo sapiens) (UniProt P45983); experiment: Inhibition of JNK1 at 1 uM
[5] = target: Mitogen-activated protein kinase 9 (Homo sapiens) (UniProt P45984); experiment: Inhibition of JNK2 at 1 uM
[6] = target: T2, Mitogen-activated protein kinase 15 (Homo sapiens) (UniProt Q8TD08); experiment: Inhibition of ERK8 at 1 uM
T2 sequence (whole entry): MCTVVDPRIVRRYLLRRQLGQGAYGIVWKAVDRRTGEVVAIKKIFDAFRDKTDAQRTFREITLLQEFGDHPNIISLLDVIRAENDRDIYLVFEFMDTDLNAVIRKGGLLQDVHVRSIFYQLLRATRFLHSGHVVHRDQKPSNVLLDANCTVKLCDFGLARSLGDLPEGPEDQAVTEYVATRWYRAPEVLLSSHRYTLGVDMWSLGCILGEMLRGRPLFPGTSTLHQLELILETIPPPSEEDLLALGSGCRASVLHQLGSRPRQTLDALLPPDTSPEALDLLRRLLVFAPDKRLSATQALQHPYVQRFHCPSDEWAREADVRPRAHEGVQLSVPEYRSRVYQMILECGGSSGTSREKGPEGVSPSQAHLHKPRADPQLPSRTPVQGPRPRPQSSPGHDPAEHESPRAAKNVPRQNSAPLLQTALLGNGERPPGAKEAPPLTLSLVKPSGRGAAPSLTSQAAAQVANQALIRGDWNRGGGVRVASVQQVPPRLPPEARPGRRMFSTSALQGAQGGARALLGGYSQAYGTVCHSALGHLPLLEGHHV

[7] = Plasma clearance in nude mouse at 4 umol/kg, iv and 10 umol/kg, po; assay type: ADME, organism-based
[8] = Volume of distribution at steady state in nude mouse at 4 umol/kg, iv and 10 umol/kg, po; assay type: ADME, organism-based; conditions: in vivo, read-out: Vdss
[9] = Terminal half life in nude mouse at 4 umol/kg, iv and 10 umol/kg, po; assay type: ADME, organism-based; conditions: in vivo, read-out: beta t1/2 (converted)
[10] = Oral bioavailability in nude mouse at 10 umol/kg; assay type: ADME, organism-based; conditions: in vivo
[11] = Plasma clearance in Han Wistar rat at 4 umol/kg, iv and 10 umol/kg, po; assay type: ADME, organism-based
How it was run: (§1)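 Male Han Wistar rats, each given an intravenous dose and a separate oral dose; parameters derived from the plasma concentration profiles.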

[12] = Volume of distribution at steady state in Han Wistar rat at 4 umol/kg, iv and 10 umol/kg, po; assay type: ADME, organism-based; conditions: in vivo, read-out: Vdss; how it was run: as §1
[13] = Terminal half life in Han Wistar rat at 4 umol/kg, iv and 10 umol/kg, po; assay type: ADME, organism-based; conditions: in vivo, read-out: beta t1/2 (converted); how it was run: as §1
[14] = Oral bioavailability in Han Wistar rat at 10 umol/kg; assay type: ADME, organism-based; conditions: in vivo
[15] = Plasma clearance in Beagle dog at 0.8 umol/kg, iv and 10 umol/kg, po; assay type: ADME, organism-based, Canis lupus familiaris
How it was run: (§2)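 Values are means from two beagle dogs, one male and one female, each given an intravenous dose and an oral dose.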

[16] = Volume of distribution at steady state in Beagle dog at 0.8 umol/kg, iv and 10 umol/kg, po; assay type: ADME, organism-based, Canis lupus familiaris; conditions: in vivo, read-out: Vdss; how it was run: as §2
[17] = Terminal half life in Beagle dog at 0.8 umol/kg, iv and 10 umol/kg, po; assay type: ADME, organism-based, Canis lupus familiaris; conditions: in vivo, read-out: beta t1/2 (converted); how it was run: as §2
[18] = Oral bioavailability in Beagle dog at 10 umol/kg; assay type: ADME, organism-based, Canis lupus familiaris; conditions: in vivo; how it was run: as §2
[19] = Intrinsic clearance in mouse hepatocytes assessed per 10^6 cells; assay type: ADME, cell-based, Liver, Hepatocyte
[20] = Intrinsic clearance in rat hepatocytes assessed per 10^6 cells; assay type: ADME, cell-based, Liver, Hepatocyte
[21] = Intrinsic clearance in dog hepatocytes assessed per 10^6 cells; assay type: ADME, cell-based, Canis lupus familiaris, Liver, Hepatocyte
[22] = Intrinsic clearance in human hepatocytes assessed per 10^6 cells; assay type: ADME, cell-based, Liver, Hepatocyte
[23] = target: T3, Insulin-like growth factor 1 receptor (Homo sapiens, UniProt P08069); experiment: Inhibition of IGF1-induced autophosphorylation of human recombinant IGF1R expressed in mouse fibroblasts by high throughput assay
[24] = target: T3, Insulin-like growth factor 1 receptor; experiment: Inhibition of IGF1R

T3 sequence (P08069 31-736 limits assumed): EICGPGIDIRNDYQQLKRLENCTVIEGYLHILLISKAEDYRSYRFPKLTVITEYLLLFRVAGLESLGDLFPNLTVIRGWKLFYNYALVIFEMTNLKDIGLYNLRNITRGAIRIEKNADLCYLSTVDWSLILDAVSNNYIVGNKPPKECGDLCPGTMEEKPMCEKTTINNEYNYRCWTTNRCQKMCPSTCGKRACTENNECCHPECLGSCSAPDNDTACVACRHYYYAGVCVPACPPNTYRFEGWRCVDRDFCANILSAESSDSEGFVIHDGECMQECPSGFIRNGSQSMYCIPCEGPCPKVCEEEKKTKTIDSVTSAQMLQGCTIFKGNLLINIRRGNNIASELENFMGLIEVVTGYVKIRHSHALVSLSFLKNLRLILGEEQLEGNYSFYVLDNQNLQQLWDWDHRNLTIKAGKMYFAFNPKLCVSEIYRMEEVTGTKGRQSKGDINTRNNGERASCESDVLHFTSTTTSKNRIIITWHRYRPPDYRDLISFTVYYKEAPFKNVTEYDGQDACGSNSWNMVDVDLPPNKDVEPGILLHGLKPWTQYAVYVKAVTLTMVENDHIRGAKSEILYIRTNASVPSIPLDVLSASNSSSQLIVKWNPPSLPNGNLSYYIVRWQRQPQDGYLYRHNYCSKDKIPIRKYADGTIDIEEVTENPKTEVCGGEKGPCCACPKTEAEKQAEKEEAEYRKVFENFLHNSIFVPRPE
T3 sequence (P08069 741-1367 limits assumed): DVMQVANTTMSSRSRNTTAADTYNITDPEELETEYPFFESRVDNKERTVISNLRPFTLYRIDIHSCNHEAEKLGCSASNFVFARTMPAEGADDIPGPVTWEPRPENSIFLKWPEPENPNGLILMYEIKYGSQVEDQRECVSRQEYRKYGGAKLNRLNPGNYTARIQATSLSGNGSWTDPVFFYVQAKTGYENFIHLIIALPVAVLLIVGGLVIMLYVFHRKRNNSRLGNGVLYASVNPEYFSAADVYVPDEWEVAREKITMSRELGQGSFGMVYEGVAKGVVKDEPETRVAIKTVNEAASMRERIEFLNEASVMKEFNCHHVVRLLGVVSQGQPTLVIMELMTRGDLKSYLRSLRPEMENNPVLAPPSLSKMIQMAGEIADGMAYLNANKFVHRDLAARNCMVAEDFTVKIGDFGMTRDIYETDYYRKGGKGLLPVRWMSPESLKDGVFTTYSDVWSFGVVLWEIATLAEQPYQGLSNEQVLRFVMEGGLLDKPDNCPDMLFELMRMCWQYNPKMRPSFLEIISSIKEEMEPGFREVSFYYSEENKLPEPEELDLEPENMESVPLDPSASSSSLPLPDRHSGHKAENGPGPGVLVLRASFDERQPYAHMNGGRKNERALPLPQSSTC
T1 sequence (P06213 28-758 limits assumed): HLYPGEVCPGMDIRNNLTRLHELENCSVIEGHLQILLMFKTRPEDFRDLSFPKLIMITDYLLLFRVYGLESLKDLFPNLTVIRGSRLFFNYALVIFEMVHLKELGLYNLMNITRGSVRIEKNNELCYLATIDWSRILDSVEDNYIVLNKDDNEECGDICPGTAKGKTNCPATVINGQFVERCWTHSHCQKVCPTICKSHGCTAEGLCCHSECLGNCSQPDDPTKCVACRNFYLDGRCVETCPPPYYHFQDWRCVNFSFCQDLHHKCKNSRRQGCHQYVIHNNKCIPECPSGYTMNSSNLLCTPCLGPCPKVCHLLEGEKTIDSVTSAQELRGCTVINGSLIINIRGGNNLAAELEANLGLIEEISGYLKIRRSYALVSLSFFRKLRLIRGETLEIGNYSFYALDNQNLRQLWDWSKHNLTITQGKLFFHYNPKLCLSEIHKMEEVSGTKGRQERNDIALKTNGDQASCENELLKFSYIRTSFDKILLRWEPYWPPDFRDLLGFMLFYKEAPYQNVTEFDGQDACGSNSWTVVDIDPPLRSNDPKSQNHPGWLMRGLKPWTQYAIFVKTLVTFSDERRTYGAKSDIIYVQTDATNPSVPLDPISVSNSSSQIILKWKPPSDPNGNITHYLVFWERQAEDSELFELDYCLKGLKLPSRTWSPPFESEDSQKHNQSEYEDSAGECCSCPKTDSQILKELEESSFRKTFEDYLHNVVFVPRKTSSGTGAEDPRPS
T1 sequence (P06213 763-1382 limits assumed): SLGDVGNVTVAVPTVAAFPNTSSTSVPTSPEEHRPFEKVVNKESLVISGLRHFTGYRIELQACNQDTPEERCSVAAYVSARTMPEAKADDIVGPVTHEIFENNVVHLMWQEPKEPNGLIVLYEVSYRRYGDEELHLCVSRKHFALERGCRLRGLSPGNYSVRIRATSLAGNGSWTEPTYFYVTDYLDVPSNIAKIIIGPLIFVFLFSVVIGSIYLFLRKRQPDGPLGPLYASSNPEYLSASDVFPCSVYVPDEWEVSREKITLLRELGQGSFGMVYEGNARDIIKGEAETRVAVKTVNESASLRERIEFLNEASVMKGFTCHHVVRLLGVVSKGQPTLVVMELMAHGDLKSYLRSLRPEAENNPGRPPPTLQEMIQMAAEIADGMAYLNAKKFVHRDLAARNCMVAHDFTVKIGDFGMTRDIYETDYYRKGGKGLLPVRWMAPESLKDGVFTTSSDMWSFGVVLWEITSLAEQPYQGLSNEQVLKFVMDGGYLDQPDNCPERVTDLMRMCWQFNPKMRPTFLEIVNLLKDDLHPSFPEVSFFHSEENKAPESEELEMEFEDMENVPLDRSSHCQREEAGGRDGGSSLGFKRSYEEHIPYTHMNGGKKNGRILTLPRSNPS
Chain of Mitogen-activated protein kinase 9 (Homo sapiens) (P45984 whole entry, looked up): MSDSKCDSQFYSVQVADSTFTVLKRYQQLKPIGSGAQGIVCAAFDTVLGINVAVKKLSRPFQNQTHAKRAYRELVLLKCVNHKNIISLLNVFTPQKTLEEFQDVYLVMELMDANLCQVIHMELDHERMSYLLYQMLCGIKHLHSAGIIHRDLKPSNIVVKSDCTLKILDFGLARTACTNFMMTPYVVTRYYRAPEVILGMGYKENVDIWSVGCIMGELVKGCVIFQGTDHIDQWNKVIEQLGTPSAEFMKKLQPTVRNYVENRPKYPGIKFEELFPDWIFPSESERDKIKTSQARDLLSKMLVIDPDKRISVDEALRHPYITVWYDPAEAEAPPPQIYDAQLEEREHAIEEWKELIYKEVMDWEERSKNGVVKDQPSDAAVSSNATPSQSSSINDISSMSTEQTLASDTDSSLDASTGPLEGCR
Chain of Mitogen-activated protein kinase 8 (Homo sapiens) (P45983 whole entry): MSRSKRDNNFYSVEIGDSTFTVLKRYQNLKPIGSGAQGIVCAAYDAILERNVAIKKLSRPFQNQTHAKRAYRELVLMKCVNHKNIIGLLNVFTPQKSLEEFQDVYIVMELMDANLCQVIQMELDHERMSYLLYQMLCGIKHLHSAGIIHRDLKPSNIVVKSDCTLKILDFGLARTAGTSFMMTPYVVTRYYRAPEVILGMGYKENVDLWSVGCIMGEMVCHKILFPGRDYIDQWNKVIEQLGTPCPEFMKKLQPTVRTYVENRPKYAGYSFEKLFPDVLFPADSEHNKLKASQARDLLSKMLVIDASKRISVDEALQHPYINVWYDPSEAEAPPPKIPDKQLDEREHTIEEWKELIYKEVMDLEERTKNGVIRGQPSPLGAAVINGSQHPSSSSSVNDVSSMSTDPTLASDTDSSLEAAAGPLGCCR

COc1cc(N2CCN(C(C)=O)CC2)ccc1Nc1ncc(Cl)c(-c2cnc3ccccn23)n1 showed an IC50 [1] of 1.1 µM, an IC50 (Insulin receptor [2]) of 0.009 µM and an IC50 (Insulin receptor [3]) of 0.012 µM. For the same compound, the inhibition [4] was over 80%, the inhibition [5] was over 80% and the inhibition [6] was over 80%. For the same compound, the clearance [7] was 15 mL/min/kg, the Vd [8] was 0.8 L/kg and the half-life [9] was 0.9 h. The bioavailability [10] was 36%, the clearance [11] was 6.5 mL/min/kg and the Vd [12] was 0.7 L/kg. For the same compound, the half-life [13] was 4.6 h, the bioavailability [14] was 49% and the clearance [15] was 4.7 mL/min/kg. It also gave a Vd [16] of 1.9 L/kg, a half-life [17] of 5.5 h and a bioavailability [18] of 30%. For the same compound, the hepatocyte CLint [19] was 32 µL/min/1e6 cells, the hepatocyte CLint [20] was 15 µL/min/1e6 cells and the hepatocyte CLint [21] was 6.7 µL/min/1e6 cells. For the same compound, the hepatocyte CLint [22] was 6.9 µL/min/1e6 cells.
With COc1cc(N2CCN(C(C)=O)CC2)ccc1Nc1ncc(OC)c(-c2cnc3ccccn23)n1 the IC50 [1] was 53 µM and the IC50 [23] was 0.19 µM.
For NS(=O)(=O)c1ccc(Nc2nccc(-c3cnc4ccccn34)n2)cc1, the IC50 [24] was 1.26 µM and the IC50 [1] was 0.001 µM.
COc1cc(N2CCN(C(C)=O)CC2)ccc1Nc1ncc(C(F)(F)F)c(-c2cnc3ccccn23)n1 showed an IC50 [1] of 16 µM.
Work on COc1cc(N2CCN(C(C)=O)CC2)ccc1Nc1ncc(Br)c(-c2cnc3ccccn23)n1 yielded an IC50 [24] of 0.003 µM, an IC50 [1] of 1.1 µM and an IC50 [23] of 0.009 µM.
Work on COc1cc(N2CCN(C(C)=O)CC2)ccc1Nc1ncc(C#N)c(-c2cnc3ccccn23)n1 yielded an IC50 [1] of 27 µM and an IC50 [23] of 0.17 µM.
COc1cc(N2CCN(C(C)=O)CC2)ccc1Nc1ncc(F)c(-c2cnc3ccccn23)n1 showed an IC50 [24] of 0.089 µM, an IC50 [1] of 2.7 µM and an IC50 [23] of 0.13 µM.
With COc1cc(N2CCN(C(C)=O)CC2)ccc1Nc1ncc(C)c(-c2cnc3ccccn23)n1 the IC50 [1] was 10 µM and the IC50 [23] was 0.092 µM.
With CC(=O)N1CCN(c2ccc(Nc3nccc(-c4cnc5ccccn45)n3)cc2)CC1 the IC50 [24] was 0.27 µM and the IC50 [1] was 0.078 µM.
COc1cc(N2CCN(C(C)=O)CC2)ccc1Nc1nccc(-c2cnc3ccccn23)n1 showed an IC50 [24] of 0.45 µM, an IC50 [1] of over 100 µM and an IC50 [23] of 1.34 µM.
